Laboratory results published in ChEMBL document CHEMBL6071188, “Synthesis and In Vivo Profiling of Desymmetrized Antimalarial Trioxolanes with Diverse Carbamate Side Chains” (ACS Med Chem Lett, 2024).
≈ marks a conversion by molar mass, not a printed value. Calls of active or inactive are those of the source. No cut-off for these calls is given here.

How the values were obtained:
Plasmodium berghei [1] = assay: Antiplasmodial activity against Plasmodium berghei infected in female Swiss Webster mouse model assessed as reduction in parasitemia at 20 mg/kg, po administered as a single dose and monitored for 30 days by giemsa staining based microscopic analysis; settings: time 30.0 day
Plasmodium berghei [2] = assay: Antiplasmodial activity against Plasmodium berghei infected in female Swiss Webster mouse model assessed as survival at 20 mg/kg, po administered once daily for 1 day
[3] = Solubility of the compound in PBS buffer at pH 7.4 at 2 mg/ml incubated for 5 to 6 hrs by LC-MS analysis; type: physicochemical; settings: time 5-6 hrs
[4] = Toxicity in female Swiss Webster mouse infected with Plasmodium berghei assessed as drug tolerance at 10 mg/kg, po administered once daily for 2 days and measured upto 30 days; type: organism-based; settings: in vivo, 720 h, time 30 day
Summary of the method: (§1)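 Female Swiss Webster mice (~20 g) infected ip with 10^6 P. berghei-infected erythrocytes from a donor mouse. Dosing by oral gavage once daily for 1–2 days starting 1 h post-inoculation, in 10% DMSO/50% PEG400/40% of 20% HP-β-CD in water. Five mice per arm. Daily Giemsa smears from day 7, counting infected cells per 1000 erythrocytes. Body weight tracked. Euthanasia at >50% parasitemia or >15% weight loss. Followed to day 30; cure means no parasitemia at day 30. Survival reported as the day of the longest-surviving mouse.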

[5] = Solubility of the compound in PBS buffer at pH 7.4; type: physicochemical
[6] = Toxicity in female Swiss Webster mouse infected with Plasmodium berghei assessed as drug tolerance at 4 mg/kg, po administered once daily for 2 days and measured upto 30 days; type: organism-based; settings: in vivo, 720 h, time 30 day
Summary of the method: as §1

[7] = Toxicity in female Swiss Webster mouse infected with Plasmodium berghei assessed as drug tolerance at 20 mg/kg, […]; type: organism-based; settings: in vivo, po
Plasmodium berghei [8] = assay: Antiplasmodial activity against Plasmodium berghei infected in female Swiss Webster mouse model assessed as survival at 50 mg/kg, […]; type: functional; settings: route po
Summary of the method: as §1

Plasmodium berghei [9] = assay: Antiplasmodial activity against Plasmodium berghei infected in female Swiss Webster mouse model assessed as survival at 4 mg/kg, po administered once daily for 2 days and measured upto 30 days; type: functional; settings: time 30 day
Summary of the method: as §1

[10] = Toxicity in female Swiss Webster mouse infected with Plasmodium berghei assessed as drug tolerance at 50 mg/kg, […]; type: organism-based; settings: in vivo, po
Summary of the method: as §1

Plasmodium berghei [11] = assay: Antiplasmodial activity against Plasmodium berghei infected in female Swiss Webster mouse model assessed as cure rate at 40 mg/kg, po measured upto 30 days relative to control; type: functional; settings: time <= 30 day
Plasmodium berghei [12] = assay: Antiplasmodial activity against Plasmodium berghei infected in female Swiss Webster mouse model assessed as survival at 10 mg/kg, po administered once daily for 2 days and measured upto 30 days; type: functional; settings: time 30 day
Summary of the method: as §1

Plasmodium falciparum = assay: Antiplasmodial activity against Plasmodium falciparum W2 infected in human erythrocytes assessed as inhibition of parasitic growth incubated for 72 hrs by YOYO-1 staining based FACScalibur flow cytometry analysis; type: functional, organism-based; settings: W2, Erythrocyte
Summary of the method: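 P. falciparum W2 grown at 2% hematocrit in RPMI 1640 with 0.5% AlbuMAX II, 0.1 mM hypoxanthine and 25 mM HEPES pH 7.4, at 37 °C under 5% O2/5% CO2/90% N2. Twelve concentrations (3-fold steps, 10 μM to 0.06 nM) or DMSO, 72 h. Cells fixed in 2% formaldehyde, permeabilized, stained with 25 nM YOYO-1 (≥24 h, 4 °C). Parasitemia by flow cytometry on 5 × 10^4 cells. IC50 from 3 replicates.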

[13] = Metabolic stability in human liver microsomes assessed as intrinsic clearance; type: ADME, Microsome; settings: for microsomal CLint: liver microsomes, read-out: CLH
[14] = AUClast in male CD1 mouse at 10 mg/kg, po measured upto 24 hrs; type: ADME, organism-based; settings: in vivo
Summary of the method: (§2)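 Male CD1 mice, n = 3 per group, dosed IV at 3 mg/kg or PO at 10 mg/kg in 10% DMSO/50% PEG400/40% of 20% HP-β-CD in water. Samples below the limit of quantitation excluded from parameters and mean concentrations.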

[15] = Clearance in male CD1 mouse at 3 mg/kg, iv measured upto 24 hrs; type: ADME, organism-based; settings: in vivo
Summary of the method: as §2

[16] = Volume of distribution at steady state in male CD1 mouse at 3 mg/kg, iv measured upto 24 hrs; type: ADME, organism-based; settings: in vivo
Summary of the method: as §2

[17] = Half life in male CD1 mouse at 10 mg/kg, po measured upto 24 hrs; type: ADME, organism-based; settings: in vivo
[18] = Oral bioavailability in male CD1 mouse at 10 mg/kg measured upto 24 hrs; type: ADME, organism-based; settings: in vivo
Summary of the method: as §2

Plasmodium berghei [19] = assay: Antiplasmodial activity against Plasmodium berghei infected in female Swiss Webster mouse model assessed as reduction in parasitemia at 20 mg/kg, po administered once daily for 2 days and measured upto 30 days by giemsa staining based microscopic analysis; type: functional, organism-based; settings: time 30.0 day
Summary of the method: as §1

Plasmodium berghei [20] = assay: Antiplasmodial activity against Plasmodium berghei infected in female Swiss Webster mouse model assessed as survival at 20 mg/kg, po […]; type: functional
Summary of the method: as §1

[21] = Oral bioavailability in rat at 17.4 mg/kg by LC-MS analysis; type: ADME, organism-based; settings: in vivo
Plasmodium berghei [22] = assay: Antiplasmodial activity Plasmodium berghei ANKA infected in female NMRI mouse model assessed as cure rate at 10 mg/kg, po administered as three consecutive dose daily for 24 to 72 hrs post infection by giemsa staining based microscopy analysis relative to control; type: functional; settings: time 24-72 hrs

c1cc([C@H]2CC[C@]3(CC2)OO[C@]2(O3)C3CC4CC(C3)CC2C4)ccc1OCCN1CCOCC1
Activity (Plasmodium berghei [1]): Active | Survival (Plasmodium berghei [2]): 30 days | solubility [3]: 0.181 µM (≈ 0.085 µg/mL)

NC1CCN(C(=O)O[C@@H]2CCC[C@]3(C2)OOC2(O3)C3CC4CC(C3)CC2C4)CC1 (stereo partly drawn)
Activity [4]: Non-Toxic | solubility kinetic [5]: 145 µM (≈ 58.9 µg/mL) | Activity [6]: Non-Toxic | Activity [7]: Non-Toxic | Survival (Plasmodium berghei [8]): 12 days | Survival (Plasmodium berghei [9]): 11 days | Activity [10]: Non-Toxic | Activity (Plasmodium berghei [11]): 20% | Survival (Plasmodium berghei [12]): 12 days | Survival (Plasmodium berghei [2]): 11 days

NC1(CNC(=O)O[C@@H]2CCC[C@]3(C2)OOC2(O3)C3CC4CC(C3)CC2C4)CC1 (stereo partly drawn)
EC50 (Plasmodium falciparum): 1.5 nM | microsomal CLint [13]: 41.7 µL/min/mg

NCCNC(=O)O[C@H]1CCC[C@@]2(C1)OOC1(O2)C2CC3CC(C2)CC1C3 (stereo partly drawn)
Activity [4]: Non-Toxic | AUClast [14]: 1038 ng·h/mL | solubility kinetic [5]: 144 µM (≈ 52.8 µg/mL) | CL [15]: 66 mL/min/kg | Vdss [16]: 2.33 L/kg | t1/2 [17]: 1.66 h | Survival (Plasmodium berghei [12]): 30 days | F [18]: 43.1% | microsomal intrinsic clearance ([13]; microsomes): 23.1 µL/min/mg | Activity (Plasmodium berghei [19]): Active

CC(C)(N)CNC(=O)O[C@@H]1CCC[C@]2(C1)OOC1(O2)C2CC3CC(C2)CC1C3 (stereo partly drawn)
AUClast [14]: 555 ng·h/mL | CL [15]: 108 mL/min/kg | Activity [7]: Non-Toxic | Vdss [16]: 2.79 L/kg | t1/2 [17]: 2.09 h | Survival (Plasmodium berghei [2]): 12 days | F [18]: 39.3% | microsomal CLint [13]: 12.8 µL/min/mg

(S,S)-dispiro[adamantane-2,3'-[1,2,4]trioxolane-5',1''-cyclohexan]-3''-yl-piperidine-1-carboxylate
Survival (Plasmodium berghei [20]): 7 days

CC(C)(N)CNC(=O)C[C@H]1CC[C@]2(CC1)OO[C@]1(O2)C2CC3CC(C2)CC1C3
Activity [4]: Non-Toxic | Activity (Plasmodium berghei [11]): 100% | Survival (Plasmodium berghei [12]): 14 days | bioavailability [21]: 35% | Activity (Plasmodium berghei [22]): 67% | solubility [3]: 504 µM (≈ 198 µg/mL) | microsomal CLint [13]: < 7 µL/min/mg

CC(C)(N)CNC(=O)O[C@H]1CCC[C@@]2(C1)OOC1(O2)C2CC3CC(C2)CC1C3 (stereo partly drawn)
Activity [4]: Non-Toxic | AUClast [14]: 818 ng·h/mL | solubility kinetic [5]: 174 µM (≈ 68.6 µg/mL) | CL [15]: 77 mL/min/kg | Activity [7]: Non-Toxic | Vdss [16]: 2.5 L/kg | t1/2 [17]: 1.44 h | Survival (Plasmodium berghei [12]): 30 days | Survival (Plasmodium berghei [2]): 20 days | F [18]: 38.9% | microsomal CLint [13]: < 11.5 µL/min/mg | Activity (Plasmodium berghei [19]): Active
